Experimental data from ChEMBL document CHEMBL1255487, “Preclinical evaluation of the antifolate QN254, 5-chloro- N'6'-(2,5-dimethoxy-benzyl)-quinazoline-2,4,6-triamine, as an antimalarial drug candidate” (Antimicrob Agents Chemother, 2010).

What was measured:
[1] = Binding affinity to wild type Plasmodium falciparum DHFR by competitive binding assay
Plasmodium falciparum [2] = test: Antimalarial activity against pyrimethamine-resistant Plasmodium falciparum clinical isolate harboring S108N, N51I, C59R mutation in DHFR assessed as decrease in parasitaemia; type: functional, organism-based
Procedure, shortened: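 P. falciparum grown in RPMI 1640 with 10% (v/v) human serum, 25 mM bicarbonate, 2 mM glutamine, 25 mM HEPES, 5 nM para-aminobenzoic acid and 23 nM folic acid. Parasites exposed to a concentration series. Read-out is [3H]hypoxanthine incorporation into nucleic acid. IC50 taken from non-linear regression of the dose–response curve.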

Mus musculus [3] = test: Toxicity in NMRI mice (Mus musculus) infected with Plasmodium berghei ANKA at 3 times 30 mg/kg, perorally measured up to 30 days postinfection; type: organism-based; design: dose 30 mg/kg, route oral; settings: in vivo, po, 720 h
Plasmodium berghei [4] = test: Antimalarial activity against Plasmodium berghei ANKA infected in NMRI mice (Mus musculus) assessed as cure rate at 10 mg/kg, perorally administered as single dose […]; type: functional; settings: route oral
Procedure, shortened: (§1)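 Female NMRI mice (20–22 g), 5 per group, infected intravenously with 0.2 ml of 1 × 10^8 parasitized erythrocytes/ml from a fresh donor mouse. Compound suspended in 0.5% carboxymethyl cellulose and given orally. Survival followed to day 30 post-infection; an animal was scored cured if it survived to day 30 without parasites.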

Plasmodium berghei [5] = test: Antimalarial activity against Plasmodium berghei ANKA infected in NMRI mice (Mus musculus) assessed as reduction in parasitemia at 3 times 60 mg/kg, perorally measured on day 3 postinfection; type: functional; design: scale not given: the % may be the effect or the level left; settings: route oral
Procedure, shortened: (§2)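 P. berghei ANKA given intravenously to groups of 5 female NMRI mice (20–22 g): 0.2 ml of 1 × 10^8 parasitized erythrocytes/ml from a donor mouse. Oral dosing in 0.5% carboxymethyl cellulose. Parasitemia counted by microscopy. Activity is the control-minus-treated parasitemia difference, expressed as percent of untreated controls.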

Plasmodium berghei [6] = test: Antimalarial activity against Plasmodium berghei ANKA infected in NMRI mice (Mus musculus) assessed as reduction in parasitemia at 15 mg/kg, perorally administered as single dose measured on day 3 postinfection; type: functional; design: scale not given: the % may be the effect or the level left; settings: route oral; procedure, shortened: as §2
Plasmodium berghei [7] = test: Antimalarial activity against Plasmodium berghei ANKA infected in NMRI mice (Mus musculus) assessed as mean survival time at 3 times 30 mg/kg, perorally; type: functional; settings: route oral
Procedure, shortened: (§3)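 Infection: 5 female NMRI mice (20–22 g) per group, inoculated intravenously with 0.2 ml of donor blood at 1 × 10^8 parasitized erythrocytes/ml. Oral administration in 0.5% carboxymethyl cellulose. Survival time recorded up to 30 days after infection and averaged per group.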

Plasmodium berghei [8] = test: Antimalarial activity against Plasmodium berghei ANKA infected in NMRI mice (Mus musculus) assessed as survival rate at 100 mg/kg, perorally administered as single dose; type: functional; settings: route oral; procedure, shortened: as §3
Plasmodium berghei [9] = test: Antimalarial activity against Plasmodium berghei ANKA infected in NMRI mice (Mus musculus) assessed as reduction in parasitemia at 60 mg/kg, perorally administered as single dose measured on day 3 postinfection; type: functional; design: scale not given: the % may be the effect or the level left; settings: route oral; procedure, shortened: as §2
[10] = Clearance in CD-1 mouse at 5 mg/kg, iv; type: ADME, organism-based; design: dose 5 mg/kg, route intravenous; settings: in vivo
Procedure, shortened: (§4)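 Mice dosed with 25 mg/kg p.o. as a 2.5 mg/ml suspension in 0.5% CMC, or with 5 mg/kg i.v. at 1 mg/ml in 10% NMP, 30% PEG 400 and 60% of 10% vitamin E-TPGS. Blood sampled at several time points. Plasma extracted with acidified acetonitrile (8:1) and quantified by LC-MS, LLOQ 12 ng/ml.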

[11] = AUC (0 to 24 hrs) in NMRI mouse at 26.5 mg/kg, po; settings: plasma
Plasmodium berghei [12] = test: Antimalarial activity against Plasmodium berghei ANKA infected in NMRI mice (Mus musculus) assessed as cure rate at 30 mg/kg, perorally administered as single dose […]; type: functional; settings: route oral; procedure, shortened: as §1
Mus musculus [13] = test: Toxicity in NMRI mice (Mus musculus) infected with Plasmodium berghei ANKA at 60 mg/kg, perorally administered as single dose measured up to 30 days postinfection; type: organism-based; design: dose 60 mg/kg, route oral; settings: in vivo, po, 720 h
Rattus norvegicus = test: Toxicity in Wistar rat assessed as occurrence of massive bone marrow atrophy at => 50 mg/kg, po after 2 weeks; type: organism-based; design: dose 50 mg/kg, route oral; settings: in vivo, 336 h
Procedure, shortened: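 Male Wistar rats, about 10 weeks old (254–292 g), 5 per group, gavaged daily with 50, 150 or 500 mg/kg/day. Vehicle was 10% of 1% aqueous Solutol HS15 plus 90% of 0.5% aqueous methylcellulose; exploratory 2-week design. Clinical observations, body weight, food intake, hematology, clinical chemistry and gross pathology recorded. Histopathology covered gross lesions and selected organs in the control and low-dose groups.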

[14] = Volume of distribution in CD-1 mouse at 5 mg/kg, iv; type: ADME, organism-based; design: dose 5 mg/kg, route intravenous; settings: in vivo; procedure, shortened: as §4
Plasmodium berghei [15] = test: Antimalarial activity against Plasmodium berghei ANKA infected in NMRI mice (Mus musculus) assessed as survival rate at 15 mg/kg, perorally administered as single dose; type: functional; settings: route oral; procedure, shortened: as §3
Mus musculus [16] = test: Toxicity in NMRI mice (Mus musculus) infected with Plasmodium berghei ANKA at 15 mg/kg, perorally administered as single dose measured up to 30 days postinfection; type: organism-based; design: dose 15 mg/kg, route oral; settings: in vivo, po, 720 h
[17] = Oral bioavailability in Wistar rat at 25 mg/kg; type: ADME, organism-based; settings: in vivo
Procedure, shortened: (§5)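 Rats dosed with 25 mg/kg p.o. as a 2.5 mg/ml suspension in 0.5% CMC, or with 5 mg/kg i.v. at 1 mg/ml in 10% NMP, 30% PEG 400 and 60% of 10% vitamin E-TPGS. Plasma sampled over time, extracted with acidified acetonitrile (8:1) and quantified by LC-MS, LLOQ 12 ng/ml.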

[18] = Oral bioavailability in CD-1 mouse at 25 mg/kg; type: ADME, organism-based; settings: in vivo; procedure, shortened: as §4
[19] = Volume of distribution in Wistar rat at 5 mg/kg, iv; type: ADME, organism-based; design: dose 5 mg/kg, route intravenous; settings: in vivo; procedure, shortened: as §5
[20] = Binding affinity to recombinant Plasmodium falciparum V1/S DHFR S108N, N51I, C59R, I164L mutant by competitive binding assay; design: species or system V1S
Plasmodium falciparum [21] = test: Antimalarial activity against pyrimethamine-resistant Plasmodium falciparum V1/S harboring S108N, N51I, C59R, I164L mutation in DHFR assessed as decrease in parasitaemia; type: functional, organism-based; settings: V1S
[22] = Half life in Wistar rat at 25 mg/kg, po; type: ADME, organism-based; design: dose 25 mg/kg, route oral; settings: in vivo; procedure, shortened: as §5
Plasmodium berghei [23] = test: Antimalarial activity against Plasmodium berghei ANKA infected in NMRI mice (Mus musculus) assessed as cure rate at 3 times 30 mg/kg, perorally measured […]; type: functional; settings: route oral; procedure, shortened: as §1
Dihydrofolate reductase = target: T1, Dihydrofolate reductase (Homo sapiens, UniProt P00374); test: Binding affinity to human recombinant DHFR expressed in Escherichia coli BL21(DE3) by competitive binding assay
T1 sequence (P00374 whole entry): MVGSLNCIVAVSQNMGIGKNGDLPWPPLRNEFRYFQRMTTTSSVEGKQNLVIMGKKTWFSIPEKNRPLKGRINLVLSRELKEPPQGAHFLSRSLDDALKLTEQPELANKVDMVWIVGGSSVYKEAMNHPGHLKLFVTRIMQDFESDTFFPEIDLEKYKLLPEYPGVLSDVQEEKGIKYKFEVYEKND

[24] = Half life in CD-1 mouse at 5 mg/kg, iv; type: ADME, organism-based; design: dose 5 mg/kg, route intravenous; settings: in vivo; procedure, shortened: as §4

**Q.** Which Ki [1] does the source give for COc1ccc(OC)c(CNc2ccc3nc(N)nc(N)c3c2Cl)c1 here?
**A.** 0.39 nM

**Q.** What about the IC50 (Plasmodium falciparum [2]) of the same molecule?
**A.** 11.7 nM

**Q.** What about the Activity (Mus musculus [3]) of the same molecule?
**A.** 0%

**Q.** What about the Activity (Plasmodium berghei [4]) of the same molecule?
**A.** 0%

**Q.** What about the Activity (Plasmodium berghei [5]) of the same molecule?
**A.** >99.99%

**Q.** What about the Activity (Plasmodium berghei [6]) of the same molecule?
**A.** 73%

**Q.** What about the Survival (Plasmodium berghei [7]) of the same molecule?
**A.** 28.4 days

**Q.** And the Survival (Plasmodium berghei [8])?
**A.** 23.4 days

**Q.** And the Activity (Plasmodium berghei [9])?
**A.** >99.99%

**Q.** What about the clearance [10] of the same molecule?
**A.** 51.1 mL/min/kg

**Q.** What about the AUC(0-t) at 24 h [11] of the same molecule?
**A.** 17000 ng·h/mL

**Q.** And the Activity (Plasmodium berghei [12])?
**A.** 0%

**Q.** And the Activity (Mus musculus [13])?
**A.** 0%

**Q.** What about the Activity (Rattus norvegicus) of the same molecule?
**A.** Toxic

**Q.** What about the Vd [14] of the same molecule?
**A.** 2.85 L/kg

**Q.** What about the Survival (Plasmodium berghei [15]) of the same molecule?
**A.** 6 days

**Q.** What about the Activity (Mus musculus [16]) of the same molecule?
**A.** 0%

**Q.** What about the bioavailability [17] of the same molecule?
**A.** 63%

**Q.** What about the bioavailability [18] of the same molecule?
**A.** 100%

**Q.** And the Vd [19]?
**A.** 4.7 L/kg

**Q.** And the Ki [20]?
**A.** 0.58 nM

**Q.** What about the IC50 (Plasmodium falciparum [21]) of the same molecule?
**A.** 7.61 nM

**Q.** And the half-life [22]?
**A.** 9.3 h

**Q.** And the Activity (Plasmodium berghei [23])?
**A.** 80%

**Q.** What about the Ki (Dihydrofolate reductase) of the same molecule?
**A.** 10.2 nM

**Q.** And the half-life [24]?
**A.** 0.8 h
